# Screening results deposited in PubChem by several laboratories.
# Mdm2 MdmX PPI: inhibitors of human Mdm2-MdmX association, primary screen, cell-based, luminescence, split luciferase, SaOS-2, uHTS; Protein Mdm4 (Homo sapiens) + E3 ubiquitin-protein ligase Mdm2 (Homo sapiens), …; SaOS-2 split-luciferase Mdm2/MdmX complementation; inhibition, % at 8 µM; 330,000 tested, 3% active;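 active = inhibition of at least 50% at 8 µM in the primary screen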
# UPR XBP1 act: activators of adaptive XBP1 UPR arm, primary screen, cell-based, CHO-XBP1 luciferase reporter, luminescence, uHTS; IRE1-XBP1 UPR activation; percent of tunicamycin response, DMSO as zero; activation, % at 20 µM; 330,000 tested, 0.33% active;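 active = versus positive control, 20 µM dose yields 30% or more activation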
#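 Material: CHO cell line with stable XBP1 luciferase reporter; buffer or medium: F12 medium containing 10% fetal bovine serum; compound: single point, 20 µM final compound, 1% DMSO; incubation: 6 h treatment, 37 °C; measured by: glow luminescence from Steady-Glo reagent; evaluation: activation, % of tunicamycin; control set: tunicamycin high, DMSO low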
# SKKanGAS inh: S. pyogenes SKKanGAS growth inhibitors in kanamycin, primary screen, streptokinase expression inhibitor project, SKKanGAS strain, BacTiter-Glo luminescence; 6 h; inhibition, % at 7.5 µM; 300,000 tested, 1.3% active;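 active = mean replicate score, as percent of positive control median, at least 50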;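 note: strain carries kanamycin resistance gene driven by streptokinase promoter and grows in 40 µg/ml kanamycin; loss of luminescence reflects streptokinase promoter inhibition or plain growth inhibition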
# UPR CHOP act: activators of apoptotic CHOP UPR arm, primary screen, cell-based, CHO-CHOP luciferase reporter, luminescence, uHTS; 330,000 tested, 0.34% active; UPR activation; percent of tunicamycin response over DMSO baseline; activation, % at 10 µM;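 active = at 10 µM dose, activation of 40% or more, normalized to positive control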
#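 System: CHO CHOP reporter cells. Amount: 500 cells per well. Buffer or medium: F12 medium, 10% FBS. Compound dosing: one dose, 10 µM in 0.5% DMSO. Incubation: 6 h compound exposure at 37 °C after overnight seeding. Technique: Steady-Glo luciferase luminescence. Benchmarks: tunicamycin and DMSO controls.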
# Beta apoptosis: inhibitors of cytokine-induced beta cell apoptosis, primary screen, luminescence | INS-1E cytokine-induced death, ATP luminescence, 48 h; percent of positive-control rescue, neutral wells zero | protection from apoptosis, % (concentration not given with the values) | 300,000 tested, 0.8% active | AID 435005, 2010;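 active = Every replicate reaches about 75%, or at least half do and their mean reaches it too, limit read from the data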;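 note: higher means more ATP so stronger rescue from cytokine killing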
# CSC inhib: cancer stem cell viability inhibitors, primary screen, luminescence; cancer stem cell-like cells viability; inhibition, % at 7.5 µM; 300,000 tested, 1.1% active; AID 2717, 2010; in the data active = inhibition above about 75%; tested in HMLE shEcad cells
# Mdm2-MdmX conf: Mdm2-MdmX complex disruptors, retested hits, confirmation, luminescence, single concentration; shares compounds with Mdm2 MdmX PPI; Mdm2-MdmX binding, luminescent assay; 10,000 tested, 55% active; AID 489028, 2010; inhibition, % at 8 µM; in the data active = inhibition above about 40%
# FLuc counter: full-length luciferase signal inhibition, confirmation, counter-screen for Mdm2/MdmX interaction inhibitor project, cell-based, single concentration, SaOS-2 | 6,200 tested, 77% active | shares compounds with Mdm2 MdmX PPI | inhibition, % at 8 µM | AID 504607, 2011 | SaOS-2 full-length luciferase counterscreen, luminescence;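 active = mean inhibition at 8 µM reaching about 37%, which flags the compound as non-specific, limit read from the data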;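 note: p53-null SaOS-2 cells with luciferase driven by a doxycycline-inducible promoter; compound on cells about two nights before reading with doxycycline added after day one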
# Numbers stand for hits; – = inactive; ? = inconclusive; · = no result given. Compounds with a hit are over-represented: about 4.8% of the library has one in this group of screens.
SMILES,Mdm2 MdmX PPI,UPR XBP1 act,SKKanGAS inh,UPR CHOP act,Beta apoptosis,CSC inhib,Mdm2-MdmX conf,FLuc counter
O=C1N(c2ccccc2C(F)(F)F)OC1(Cc1ccccc1)c1ccccc1 (stereo not drawn),91.6,–,·,–,–,–,66.8,52.0
Cc1cc(C)n(-c2ccc(NC(=O)C3CCCCN3Cc3cccc4c3OCO4)cc2)n1 (stereo not drawn),51.6,–,–,–,·,·,64.0,74.8
O=C(O)c1ccc(NC(=O)c2cn(-c3ccccc3)nc2-c2cccc(Cl)c2)cc1,–,–,–,–,–,–,·,·
CN(C)CCCN(C(=O)c1ccc2c(c1)CCCC2)c1nc2c(F)cccc2s1,–,–,–,–,–,–,·,·
Cn1cnc(S(=O)(=O)N2CCN(C(c3ccccc3)c3ccccc3)CC2)c1,–,–,–,–,–,–,·,·
CCN(CC)C(CNC(=O)c1cc(=O)[nH]c2ccccc12)c1ccccc1Cl (stereo not drawn),–,–,–,–,–,–,·,·
Brc1ccc2[nH]c3c(N4CCc5ccccc5C4)ncnc3c2c1,69,–,86,–,–,80,–,·
CCOC(=O)c1sc2nc(CSc3ccccc3)nc(NCCN(C)C)c2c1C,51.2,–,–,–,–,–,–,·
Cc1ccc2nc(N(CCCN(C)C)C(=O)c3ccc4c(c3)CCCC4)sc2c1,51,–,–,–,–,–,–,·
COc1ccc(C2c3c(ncn(CCCN4CCOCC4)c3=N)Oc3ccc4ccccc4c32)cc1OC (stereo not drawn),86.2,–,–,–,–,–,51.2,67.3
Cc1ccc(N=Cc2cc(Cl)cc(Cl)c2O)nc1,–,–,–,–,–,–,·,·
Cn1cc(/C=N/n2cnc3sc4c(c3c2=O)CCCC4)c2ccccc21,–,–,–,–,–,·,·,·
O=C(O)c1cccc(COc2ccccc2Cl)c1,69,–,–,–,–,–,69,50
N#CC1=C(N)NC(SCc2ccc(F)cc2)=C(C#N)C12CCCCC2,59,–,–,–,–,–,60,72
Cc1nc(C(=O)Nc2ccc(Cl)cc2)sc1C1(C)CC(c2cccc([N+](=O)[O-])c2)=NO1 (stereo not drawn),60.7,–,–,–,–,–,–,47.0
C=CCC[C@H](Cc1ccc(F)cc1)C(=O)OC[C@H](Cc1c[nH]c2ccccc12)NC(=O)[C@H](CC=C)CC(=O)N(CCO)Cc1ccccc1,89.9,–,·,–,–,·,–,·
Cc1cccc(C(=O)Nc2nc(C)c(C(=O)Nc3ccc4c(c3)CCC4)s2)c1,58,–,–,–,·,·,43,53
COc1ccc(Nc2nc(-c3c[nH]c4ccccc34)cs2)cc1,–,–,–,–,·,–,·,·
CC(C)(C)OC(=O)NCCCC[C@H](NC(=O)c1[nH]cnc1C(=O)Nc1ccc(Cl)cc1)C(=O)OC(C)(C)C,56.0,–,56.6,–,–,–,–,·
C/C(=N\Nc1cc(-c2ccccc2)nc(-c2ccccc2)n1)c1ccc(O)c(C)c1,53,–,98,–,–,·,–,·
Cc1ccc(-c2nn3c(-c4ccco4)nnc3c3ccccc23)cc1S(=O)(=O)NCC1CCCO1 (stereo not drawn),53,–,–,–,–,–,–,68
Cc1ccc(NC(=O)CN2CCN(S(=O)(=O)c3ccc(F)cc3)CC2)cc1C,–,–,·,–,–,–,·,·
O=C(CN(C(=O)CNS(=O)(=O)c1ccccc1)c1ccc(F)cc1)NCc1ccco1,–,–,–,–,–,–,·,·
COc1ccc(/C=N/NC(=O)CCSc2nc3ccccc3s2)cc1OC,–,–,–,–,–,–,·,·
CCCn1c(=O)c(C(=O)NNS(=O)(=O)c2ccc(C)cc2)c(O)c2ccccc21,51,–,?,–,–,–,–,85
SMILES,Mdm2 MdmX PPI,UPR XBP1 act,SKKanGAS inh,UPR CHOP act,Beta apoptosis,CSC inhib,Mdm2-MdmX conf,FLuc counter
CCOc1cc(/C=N/O)ccc1OCc1ccc([N+](=O)[O-])cc1,–,–,–,–,–,·,·,·
Cc1nn(Cc2ccccc2Cl)c(C)c1C(=O)NCCN1C(=O)S/C(=C\c2ccccc2)C1=O,58,–,–,–,–,–,–,·
C/C(=N/OC(=O)c1ccc(Cl)cc1Cl)c1oc(C)nc1C,–,–,–,–,–,–,·,·
COC(=O)c1cc(S(=O)(=O)NC2CCCCC2)cn1C,–,–,–,–,–,–,·,·
COc1nc(OC)nc(Oc2ccc(Cl)cc2[N+](=O)[O-])n1,–,–,–,–,–,–,·,·
CCN1CCN(Cc2ccc(NC(=O)c3cc(NC(=O)c4ccc5n[nH]nc5c4)cc(OC)c3)cc2C(F)(F)F)CC1,–,–,–,–,–,–,·,·
O=C(c1cc(-c2ccccc2Cl)nc2ccc(Br)cc12)N1CCN(c2ccccn2)CC1,73.7,–,–,–,106.0,–,–,·
Cc1cccc(C)c1OCC(=O)N/N=C/c1ccc2c(c1)OCO2,50.2,–,–,–,–,–,58.9,55.9
CCC(=O)N/C(N)=N/c1nc(C)c2cc(OC)ccc2n1,62,–,–,–,–,–,41,61
O=C1C(=O)N(CCO)C(c2ccc(Br)cc2)/C1=C(\O)c1ccccc1 (stereo not drawn),–,–,–,–,–,–,·,·
CC1CCC(NC(=O)c2cc3c(s2)CCCC3)CC1 (stereo not drawn),–,–,–,–,–,–,·,·
COc1ccc(NS(=O)(=O)c2cc(NC(=O)c3sccc3C)ccc2N2CCOCC2)cc1,57.3,–,–,–,–,–,64.3,64.1
CC(C)n1cnc2c(NCc3ccccc3)cc(N[C@H](C)CO)cc21,74.0,–,·,–,114.2,124.0,78.7,52.0
CN(C)CCN(CC1CCCN(Cc2ccccc2F)C1)C(=O)c1ccc(Cl)cc1 (stereo not drawn),–,–,–,–,–,–,·,·
COc1ccc(C)c2sc(NC(=O)CCS(=O)(=O)c3ccccc3)nc12,77,–,–,–,–,–,69,45
N#Cc1cccc(CN2CCC(=O)N([C@H](CO)Cc3ccccc3)CC2)c1,–,–,–,–,–,–,·,·
Cc1ccc(NC(=O)c2cccc(-n3cnnn3)c2)cc1Cl,–,–,·,–,–,·,·,·
CC(C)(C)c1nc(SCC(=O)Nc2nc3c(s2)CCCC3)c2ccccc2n1,98,–,–,–,–,119,93,54
